In PMC3037833 (Angewandte Chemie (International ed. in English), 2010):
Where two headings read alike, the source gives them in different places. No end group written: not given here.

T1: N1P1 (NHERF1 PDZ domain 1) (Homo sapiens, UniProt O14745)
T1 sequence (O14745 14-94 limits assumed): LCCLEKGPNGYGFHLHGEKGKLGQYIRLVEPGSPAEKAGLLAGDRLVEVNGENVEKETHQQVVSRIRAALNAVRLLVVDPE

T2: N1P2 (NHERF1 PDZ domain 2) (Homo sapiens, UniProt O14745)
T2 sequence (O14745 154-234 limits assumed): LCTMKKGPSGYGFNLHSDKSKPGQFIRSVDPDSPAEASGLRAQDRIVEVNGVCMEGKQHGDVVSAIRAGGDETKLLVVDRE

T3: F*-iCAL36
T3 chain: fluorescein-ANSRWPTSII

T4: SSR56 (Homo sapiens, N-terminal cysteine on peptide)
T4 chain: MQTSKL

T5: iCAL366 (N-terminal cysteine on peptide)
T5 chain: WPTSII

T6: iCAL356 (N-terminal cysteine on peptide)
T6 chain: WQTSII

T7: iCAL368
T7 chain: SRWPTSII

T8: iCAL056 (N-terminal cysteine on peptide)
T8 chain: MQTSKI

T9: iCAL066 (N-terminal cysteine on peptide)
T9 chain: MQTSII

T10: iCAL3610
T10 chain: ANSRWPTSII

T11: CFTR10 (Homo sapiens)
T11 chain: TEEEVQDTRL

T12: SSR510 (Homo sapiens)
T12 chain: ANGLMQTSKL


Tests used:
[1] = target: N2P2 (NHERF2 PDZ domain 2) (Homo sapiens, UniProt Q15599); test: Fluorescence polarization; type: binding
[2] = target: N2P1 (NHERF2 PDZ domain 1) (Homo sapiens, UniProt Q15599); test: Fluorescence polarization; type: binding
[3] = target: T1, N1P1 (NHERF1 PDZ domain 1); test: Fluorescence polarization; type: binding
Summary of the method: (§1)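 Test peptides were assayed by fluorescence polarization inhibition for binding to the isolated PDZ domain; the same format was applied across the five CFTR-associated PDZ domains.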

[4] = target: T2, N1P2 (NHERF1 PDZ domain 2); test: Fluorescence polarization; type: binding
Summary of the method: as §1

[5] = target: T3, F*-iCAL36; test: fluorescence polarization
[6] = target: T4, SSR56; test: fluorescence polarization competition
[7] = target: T5, iCAL366; test: fluorescence polarization competition
[8] = target: T6, iCAL356; test: fluorescence polarization competition
[9] = target: T7, iCAL368; test: fluorescence polarization competition
[10] = target: T8, iCAL056; test: fluorescence polarization competition
[11] = target: T9, iCAL066; test: fluorescence polarization competition
[12] = target: T10, iCAL3610; test: fluorescence polarization competition
[13] = target: T11, CFTR10; test: fluorescence polarization competition
[14] = target: T12, SSR510; test: fluorescence polarization competition

Ki ([1]; SD)	Ki ([2]; SD)	Ki [3]	Ki [4]	Ki ([3]; SD)	Ki ([4]; SD)	Ki [1]	Ki [2]	Kd [5]	Ki [6]	Ki [7]	Ki [8]	Ki [9]	Ki [10]	Ki [11]	Ki [12]	Ki [13]	Ki [14]	Molecule
433 ± 154 µM	516 ± 183 µM	> 5000 µM	> 5000 µM															SRWPTSII [iCAL36_8]
				0.45 ± 0.02 µM	1.9 ± 0.1 µM													CC(C)C[C@H](NC(=O)[C@H](CCCNC(=N)N)NC(=O)[C@@H](NC(=O)[C@H](CC(=O)O)NC(=O)[C@H](CCC(N)=O)NC(=O)[C@@H](NC(=O)[C@H](CCC(=O)O)NC(=O)[C@H](CCC(=O)O)NC(=O)[C@H](CCC(=O)O)NC(=O)[C@@H](N)[C@@H](C)O)C(C)C)[C@@H](C)O)C(=O)O [CFTR10, reference compound]
19.8 ± 2.7 µM	38.6 ± 7.7 µM			24.5 ± 1.9 µM	130 ± 48 µM													CSCC[C@H](NC(=O)[C@H](CC(C)C)NC(=O)CNC(=O)[C@H](CC(N)=O)NC(=O)[C@H](C)N)C(=O)N[C@@H](CCC(N)=O)C(=O)N[C@H](C(=O)N[C@@H](CO)C(=O)N[C@@H](CCCCN)C(=O)N[C@@H](CC(C)C)C(=O)O)[C@@H](C)O [SSR5_10, reference compound]
		> 5000 µM	> 5000 µM			> 3000 µM	> 5000 µM											CC[C@H](C)[C@H](NC(=O)[C@@H](NC(=O)[C@H](CO)NC(=O)[C@@H](NC(=O)[C@@H]1CCCN1C(=O)[C@H](Cc1c[nH]c2ccccc12)NC(=O)[C@H](CCCNC(=N)N)NC(=O)[C@H](CO)NC(=O)[C@H](CC(N)=O)NC(=O)[C@H](C)N)[C@@H](C)O)[C@@H](C)CC)C(=O)O [iCAL36_10]
								> 1000 µM	50.2 µM	> 5000 µM	> 5000 µM	> 5000 µM	1700 µM	2400 µM	> 5000 µM	1.9 µM	130 µM	NHERF1 PDZ2 (protein) RPRLCTMKKGPSGYGFNLHSDKSKPGQFIRSVDPDSPAEASGLRAQDRIVEVNGVCMEGKQHGDVVSAIRAGGDETKLLVVDRETDE
								> 1000 µM	10 µM	> 5000 µM	246 µM	433 µM	109 µM	166 µM	> 3000 µM	0.1 µM	19.8 µM	NHERF2 PDZ2 (protein) LRPRLCHLRKGPQGYGFNLHSDKSRPGQYIRSVDPGSPAARSGLRAQDRLIEVNGQNVEGLRHAEVVASIKAREDEARLLVVDPETD
								> 1000 µM	19.3 µM	> 5000 µM	430 µM	> 5000 µM	914 µM	245 µM	> 5000 µM	0.45 µM	24.5 µM	NHERF1 PDZ1 (protein) LPRLCCLEKGPNGYGFHLHGEKGKLGQYIRLVEPGSPAEKAGLLAGDRLVEVNGENVEKETHQQVVSRIRAALNAVRLLVVDPETDE
								> 1000 µM	31.7 µM	> 5000 µM	496 µM	516 µM	806 µM	245 µM	> 5000 µM	1.1 µM	38.6 µM	NHERF2 PDZ1 (protein) RPRLCRLVRGEQGYGFHLHGEKGRRGQFIRRVEPGSPAEAAALRAGDRLVEVNGVNVEGETHHQVVQRIKAVEGQTRLLVVDQETD
